We go through three compounds from ChEMBL document CHEMBL3593164, “Rational Design and Synthesis of Thioridazine Analogues as Enhancers of the Antituberculosis Therapy” (J Med Chem, 2015).

Broadly, the MIC is the smallest concentration in the dilution series that meets the test's criterion for growth inhibition.

Assay [1] relates to Mycobacterium tuberculosis. Nature of the assay: Inhibition of multidrug resistance efflux pump in Mycobacterium tuberculosis H37Rv assessed as rifampin MIC at 1.88 ug/ml after 7 days by two-dimensional broth microdilution checkerboard assay. The following applies: 168 h. A digest of the protocol: (§1)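 M. tuberculosis H37Rv ATCC27294. MICs of INH, RIF, AMK, OFX and EtBr were determined alone and with sub-inhibitory concentrations of test compound by two-dimensional broth microdilution checkerboard. Where a compound's MIC was not determinable, the highest concentration still allowing growth was taken as ½ MIC. FIC = MIC in combination / MIC alone. FIC ≤0.25 was scored as synergism and ≥2 as antagonism.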
On the technique in general: In broth dilution the organism is exposed to a series of concentrations in liquid medium.

The subject of assay [2] is Mycobacterium tuberculosis. Put plainly: Inhibition of multidrug resistance efflux pump in Mycobacterium tuberculosis H37Rv assessed as rifampin MIC at 0.47 ug/ml after 7 days by two-dimensional broth microdilution checkerboard assay. The conditions noted are these: 168 h. A digest of the protocol:
as §1

Assay [3] has as its system Mycobacterium tuberculosis. Nature of the assay: Inhibition of multidrug resistance efflux pump in Mycobacterium tuberculosis H37Rv assessed as rifampin MIC at 0.12 ug/ml after 7 days by two-dimensional broth microdilution checkerboard assay. The following applies: 168 h. A digest of the protocol:
as §1

Assay [4] deals with Mycobacterium tuberculosis. Nature of the assay: Inhibition of multidrug resistance efflux pump in Mycobacterium tuberculosis H37Rv assessed as amikacin MIC at 1.88 ug/ml after 7 days by two-dimensional broth microdilution checkerboard assay. The following applies: 168 h. A digest of the protocol: as §1
The subject of assay [5] is Mycobacterium tuberculosis. Nature of the assay: Inhibition of multidrug resistance efflux pump in Mycobacterium tuberculosis H37Rv assessed as amikacin MIC at 0.94 ug/ml after 7 days by two-dimensional broth microdilution checkerboard assay. The conditions noted are these: 168 h. A digest of the protocol: as §1
Assay [6] concerns Mycobacterium tuberculosis. Put plainly: Inhibition of multidrug resistance efflux pump in Mycobacterium tuberculosis H37Rv assessed as amikacin MIC at 0.23 ug/ml after 7 days by two-dimensional broth microdilution checkerboard assay. The conditions noted are these: 168 h. A digest of the protocol: as §1
Assay [7] deals with Mycobacterium tuberculosis. Put plainly: Inhibition of multidrug resistance efflux pump in Mycobacterium tuberculosis H37Rv assessed as amikacin MIC at 0.12 ug/ml after 7 days by two-dimensional broth microdilution checkerboard assay. The conditions noted are these: 168 h. A digest of the protocol:
as §1

The subject of assay [8] is Mycobacterium tuberculosis. Put plainly: Inhibition of multidrug resistance efflux pump in Mycobacterium tuberculosis H37Rv assessed as ofloxacin MIC at 7.5 ug/ml after 7 days by two-dimensional broth microdilution checkerboard assay. The conditions noted are these: 168 h. A digest of the protocol:
(§2)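 M. tuberculosis H37Rv two-dimensional broth microdilution checkerboard. MICs of INH, RIF, AMK, OFX or EtBr were determined without and with graded sub-inhibitory compound concentrations, starting at ½ MIC. Where MIC was undeterminable, the highest concentration still permitting growth was taken as ½ MIC. FIC = MIC of antibacterial in combination / MIC alone. FIC ≤0.25 was scored as synergism and ≥2 as antagonism.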

Assay [9] has as its system Mycobacterium tuberculosis. Put plainly: Inhibition of multidrug resistance efflux pump in Mycobacterium tuberculosis H37Rv assessed as ofloxacin MIC at 3.75 ug/ml after 7 days by two-dimensional broth microdilution checkerboard assay. The following applies: 168 h. A digest of the protocol:
as §1

For assay [10], the system named is Mycobacterium tuberculosis. Put plainly: Inhibition of multidrug resistance efflux pump in Mycobacterium tuberculosis H37Rv assessed as ofloxacin MIC at 1.88 ug/ml after 7 days by two-dimensional broth microdilution checkerboard assay. The conditions noted are these: 168 h. A digest of the protocol: as §1
For assay [11], the system named is Mycobacterium tuberculosis. Put plainly: Inhibition of multidrug resistance efflux pump in Mycobacterium tuberculosis H37Rv assessed as ofloxacin MIC at 0.47 ug/ml after 7 days by two-dimensional broth microdilution checkerboard assay. The conditions noted are these: 168 h. A digest of the protocol: as §1
Assay [12] has as its system Mycobacterium tuberculosis. Put plainly: Inhibition of multidrug resistance efflux pump in Mycobacterium tuberculosis H37Rv assessed as ofloxacin MIC at 0.23 ug/ml after 7 days by two-dimensional broth microdilution checkerboard assay. The following applies: 168 h. A digest of the protocol:
as §1

For assay [13], the system named is Mycobacterium tuberculosis. Put plainly: Inhibition of multidrug resistance efflux pump in Mycobacterium tuberculosis H37Rv assessed as ethidium bromide MIC at 3.75 ug/ml after 7 days by two-dimensional broth microdilution checkerboard assay. The following applies: 168 h. A digest of the protocol:
as §1

Assay [14] concerns Mycobacterium tuberculosis. Nature of the assay: Inhibition of multidrug resistance efflux pump in Mycobacterium tuberculosis H37Rv assessed as ethidium bromide MIC at 0.94 ug/ml after 7 days by two-dimensional broth microdilution checkerboard assay. The conditions noted are these: 168 h. A digest of the protocol: as §1
Assay [15] concerns Mycobacterium tuberculosis. Nature of the assay: Inhibition of multidrug resistance efflux pump in Mycobacterium tuberculosis H37Rv assessed as ethidium bromide MIC at 0.47 ug/ml after 7 days by two-dimensional broth microdilution checkerboard assay. The following applies: 168 h. A digest of the protocol: as §1
In assay [16] the test system is Mycobacterium tuberculosis. Nature of the assay: Inhibition of multidrug resistance efflux pump in Mycobacterium tuberculosis H37Rv assessed as ethidium bromide MIC at 0.12 ug/ml after 7 days by two-dimensional broth microdilution checkerboard assay. The conditions noted are these: 168 h. A digest of the protocol: as §1
Assay [17] has as its system Mycobacterium tuberculosis. Nature of the assay: Inhibition of multidrug resistance efflux pump in Mycobacterium tuberculosis H37Rv assessed as reduction in isoniazid MIC at 7.5 ug/ml after 7 days by two-dimensional broth microdilution checkerboard assay. A digest of the protocol:
as §2

For assay [18], the system named is Mycobacterium tuberculosis. Nature of the assay: Inhibition of multidrug resistance efflux pump in Mycobacterium tuberculosis H37Rv assessed as reduction in rifampin MIC at 7.5 ug/ml after 7 days by two-dimensional broth microdilution checkerboard assay. A digest of the protocol: as §2
Assay [19] deals with Mycobacterium tuberculosis. Nature of the assay: Inhibition of multidrug resistance efflux pump in Mycobacterium tuberculosis H37Rv assessed as reduction in ethidium bromide MIC at 7.5 ug/ml after 7 days by two-dimensional broth microdilution checkerboard assay. A digest of the protocol: as §2
The subject of assay [20] is Mycobacterium tuberculosis. Put plainly: Inhibition of multidrug resistance efflux pump in Mycobacterium tuberculosis H37Rv assessed as reduction in ethidium bromide MIC at 3.75 ug/ml after 7 days by two-dimensional broth microdilution checkerboard assay. A digest of the protocol: as §2
The test system of assay [21] is Mycobacterium tuberculosis. Put plainly: Inhibition of multidrug resistance efflux pump in Mycobacterium tuberculosis H37Rv assessed as isoniazid MIC at 7.5 ug/ml after 7 days by two-dimensional broth microdilution checkerboard assay. The conditions noted are these: 168 h. A digest of the protocol:
as §2

Assay [22] deals with Mycobacterium tuberculosis. Nature of the assay: Inhibition of multidrug resistance efflux pump in Mycobacterium tuberculosis H37Rv assessed as isoniazid MIC at 0.94 ug/ml after 7 days by two-dimensional broth microdilution checkerboard assay. The conditions noted are these: 168 h. A digest of the protocol: as §1
Assay [23] has as its system Mycobacterium tuberculosis. Nature of the assay: Inhibition of multidrug resistance efflux pump in Mycobacterium tuberculosis H37Rv assessed as isoniazid MIC at 0.23 ug/ml after 7 days by two-dimensional broth microdilution checkerboard assay. The conditions noted are these: 168 h. A digest of the protocol:
as §1

Assay [24] concerns Mycobacterium tuberculosis. Nature of the assay: Inhibition of multidrug resistance efflux pump in Mycobacterium tuberculosis H37Rv assessed as rifampin MIC at 3.75 ug/ml after 7 days by two-dimensional broth microdilution checkerboard assay. The following applies: 168 h. A digest of the protocol: as §1
Assay [25] concerns Mycobacterium tuberculosis. Put plainly: Inhibition of multidrug resistance efflux pump in Mycobacterium tuberculosis H37Rv assessed as reduction in ethidium bromide MIC at 128 ug/ml after 7 days by two-dimensional broth microdilution checkerboard assay.
Assay [26] relates to Mycobacterium tuberculosis. Put plainly: Inhibition of multidrug resistance efflux pump in Mycobacterium tuberculosis H37Rv assessed as reduction in isoniazid MIC at 64 ug/ml after 7 days by two-dimensional broth microdilution checkerboard assay. A digest of the protocol:
as §2

Assay [27] relates to Mycobacterium tuberculosis. Nature of the assay: Inhibition of multidrug resistance efflux pump in Mycobacterium tuberculosis H37Rv assessed as reduction in amikacin MIC at 32 ug/ml after 7 days by two-dimensional broth microdilution checkerboard assay. A digest of the protocol:
as §2

In assay [28] the test system is Mycobacterium tuberculosis. Put plainly: Inhibition of multidrug resistance efflux pump in Mycobacterium tuberculosis H37Rv assessed as reduction in ethidium bromide MIC at 32 ug/ml after 7 days by two-dimensional broth microdilution checkerboard assay. A digest of the protocol:
as §2

Assay [29] deals with Mycobacterium tuberculosis. Nature of the assay: Inhibition of multidrug resistance efflux pump in Mycobacterium tuberculosis H37Rv assessed as isoniazid MIC at 1 ug/ml after 7 days by two-dimensional broth microdilution checkerboard assay. The conditions noted are these: 168 h. A digest of the protocol: as §2
Assay [30] relates to Mycobacterium tuberculosis. Put plainly: Inhibition of multidrug resistance efflux pump in Mycobacterium tuberculosis H37Rv assessed as rifampin MIC at 2 ug/ml after 7 days by two-dimensional broth microdilution checkerboard assay. The conditions noted are these: 168 h.
The test system of assay [31] is Mycobacterium tuberculosis. Nature of the assay: Inhibition of multidrug resistance efflux pump in Mycobacterium tuberculosis H37Rv assessed as rifampin MIC at 1 ug/ml after 7 days by two-dimensional broth microdilution checkerboard assay. The conditions noted are these: 168 h. A digest of the protocol:
as §2

Consider `CSc1ccc2c(c1)N(CCC1CCCCN1C)c1ccccc1S2` (stereo unspecified) [THIORIDAZINE], for which the MIC in [1], in assay [2], in assay [3], in [4], in [5] and in [6] was 1 µg/mL in each case. In addition, the minimal inhibitory concentration (MIC) in [7] was 1 µg/mL; in assay [8], less than 0.0156 µg/mL; in [9], 1 µg/mL; in [10], 1 µg/mL; in assay [11], 1 µg/mL; in assay [12], 1 µg/mL. The MIC in [13] was 3.12 µg/mL; in assay [14], 6.25 µg/mL; in assay [15], 6.25 µg/mL; in assay [16], 6.25 µg/mL; in [21], less than 0.00078 µg/mL; in [22], 0.1 µg/mL. Moreover, the MIC turned out to be 0.1 µg/mL in assay [23] and 1 µg/mL in assay [24]. For the same compound, the “fold change (FC)” value in [17] is greater than 128; in assay [18], greater than 64; in assay [19], greater than 64; in assay [20] it was 4.
Take `CN1CCCCC1CCn1ccc2ccc(Br)cc21` (racemic): in [25], the “fold change (FC)” value is greater than 164.
For `CN1CCCCC1CCn1c2ccccc2c2ccccc21` (racemic), the figures for the “fold change (FC)” value in assay [26], in assay [27] and in assay [28] were greater than 128, 4 and 4, respectively. For the same compound, the MIC amounted to 0.1 µg/mL in [29], 1 µg/mL in [30] and 1 µg/mL in assay [31].
